For assay [1], the system named is CCRF-CEM. Nature of the assay: Antiviral activity was measured as IC50 by calculating amount of virus present in CEM cells by P24 ELISA test. It is filed as functional, cell-based. Conditions: Homo sapiens. The procedure, abridged:
(§1)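 Same CEM/HIV-1 PLN4-3 infection scheme: virus washed off after 2 h, compound in DMSO added in fresh medium, supernatants harvested 72 h post-infection. Viral load measured as virion-associated p24 antigen by ELISA in the culture supernatants.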

The subject of assay [2] is CCRF-CEM. Nature of the assay: (§2) Cytotoxicity (TC90) was measured by MTT transformation assay. Format: functional, Homo sapiens.
Assay [3] relates to CCRF-CEM. As to the kind of experiment: Toxicity was measured by MTT assay after 72 hours at 100 uM. It is filed as functional, Homo sapiens. Put shortly: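 Infected CEM cells exposed to compounds (in DMSO) at 100 μM; viability after 72 h by MTT. MTT (7.5 mg/mL in phosphate buffer) added per well, 4 h at 37 °C under CO2. Formazan dissolved in 10% SDS, 10 mM HCl, absorbance at 570 nm. Average of three experiments.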

For assay [4], the system named is CCRF-CEM. As to the kind of experiment: Cytotoxicity (TC50) was measured by MTT transformation assay. It is filed as functional. The conditions noted are these: Homo sapiens, read-out: TC50 (the source's name). For orientation: Tetrazolium assays rely on reduction of a dye to a coloured formazan, in cell work by metabolically active cells.
Assay [5] concerns CCRF-CEM. As to the kind of experiment: Antiviral activity was measured as IC90 by calculating amount of virus present in CEM cells by P24 ELISA test. Format: functional. The conditions noted are these: Homo sapiens. Put shortly: as §1
The test system of assay [6] is Human immunodeficiency virus 1. As to the kind of experiment: Effect upon disintegration catalyzed by the deletion mutant. It is filed as functional.
Assay [7] has as its target T1, Human immunodeficiency virus type 1 integrase (Human immunodeficiency virus 1, UniProt Q7ZJM1). As to the kind of experiment: HIV integrase inhibitory potency was evaluated as IC50 on 3' processing of target DNA.
In assay [8] the test system is CCRF-CEM. Nature of the assay: Antiviral activity was measured as IC25 by calculating amount of virus present in CEM cells by beta-galactosidase assay. It is filed as functional. The conditions noted are these: Homo sapiens. The procedure, abridged:
(§3)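 HIV-1 PLN4-3 (cell-free virus from CEM transfection) infection of CEM cells (RPMI-1640, 10% FCS), triplicate wells. Virus removed at 2 h, compounds in DMSO added in fresh medium at increasing concentrations. Supernatants taken at 72 h and used to infect HeLaCD4+-β-gal (P4) cells for 24 h. Lysate incubated with CPRG for 1 h, read at 570 nm. Average of three experiments.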

Assay [9] has as its system CCRF-CEM. Nature of the assay: Antiviral activity was measured as IC50 by calculating amount of virus present in CEM cells by beta-galactosidase assay. Conditions: Homo sapiens. Format: functional, cell-based. Put shortly: as §3
In assay [10] the test system is CCRF-CEM. As to the kind of experiment: Antiviral activity was measured as IC90 by calculating amount of virus present in CEM cells by beta-galactosidase assay. Format: functional. Conditions: Homo sapiens. Put shortly:
as §3

For assay [11], the target named is T1, Human immunodeficiency virus type 1 integrase. Nature of the assay: In vitro anti-HIV integrase activity against integration (strand transfer) of target plasmid.
In assay [12] the test system is CCRF-CEM. Nature of the assay: Toxicity was measured by MTT assay after 120 hours at 100 uM. Format: functional, Homo sapiens. The procedure, abridged:
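Infected CEM cells exposed to compounds at 100 μM; viability assessed 120 h after infection by MTT transformation assay (formazan solubilized in SDS/HCl, absorbance at 570 nm).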

The test system of assay [13] is CCRF-CEM. Described as §2. The conditions noted are these: Homo sapiens. Format: functional.
For assay [14], the system named is CCRF-CEM. Nature of the assay: Antiviral activity was measured as IC50 by calculating amount of virus present in CEM cells by P4 infection. The conditions noted are these: Homo sapiens. It is filed as functional, cell-based. The procedure, abridged:
as §3

Assay [15] relates to CCRF-CEM. As to the kind of experiment: Antiviral activity was measured as IC90 by calculating amount of virus present in CEM cells by P4 infection. Conditions: Homo sapiens. Format: functional. The procedure, abridged: as §3
Assay [16] has as its target T1, Human immunodeficiency virus type 1 integrase. As to the kind of experiment: In vitro anti-HIV integrase activity against 3' processing of target plasmid. Put shortly: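 Buffer: 20 mM Tris pH 7.2, 30 mM NaCl, 10% glycerol, 10 mM DTT, 0.01% NP40 and 10 mM MnCl2. Compounds were tested over a concentration range, and IC50 was taken for inhibition of 3'-processing.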

In general, IC50 refers to the concentration that gives 50% inhibition. What is called IC90 is the concentration at which the effect reaches the 90% level. A word on the IC25: it is the point of the concentration-response curve where the effect stands at 25%.

Each structure is given as a SMILES string.

T1 sequence (Q7ZJM1 whole entry): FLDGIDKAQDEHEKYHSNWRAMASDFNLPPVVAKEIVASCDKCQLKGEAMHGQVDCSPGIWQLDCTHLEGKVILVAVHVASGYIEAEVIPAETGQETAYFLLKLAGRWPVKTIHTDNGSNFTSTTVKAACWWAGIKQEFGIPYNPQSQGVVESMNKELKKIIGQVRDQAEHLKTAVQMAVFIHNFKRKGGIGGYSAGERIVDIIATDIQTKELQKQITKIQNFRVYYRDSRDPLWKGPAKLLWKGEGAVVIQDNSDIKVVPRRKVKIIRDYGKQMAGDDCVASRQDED

On to `O=C([O-])c1ccc2ccc(/C=C/c3ccc(O)c(O)c3)nc2c1O.[Na+]`, for which the IC50 with CCRF-CEM [1] was 20 µM; in assay [6] (Human immunodeficiency virus 1), 0.7 µM; in assay [7], 0.8 µM. The TC90 in the assay with CCRF-CEM [2] is above 100 µM. Besides, in the assay with CCRF-CEM [3], the Toxicity amounted to 0%. Also, the CC50 in the assay on CCRF-CEM [4] is above 100 µM. Besides, the IC90 in the assay on CCRF-CEM [5] was above 100 µM.
Compound `N#Cc1ccc2ccc(/C=C/c3ccc(O)c(O)c3)nc2c1O` came in with a TC90 with CCRF-CEM [2] of 56.3 µM. Further, the CC50 in the assay with CCRF-CEM [4] was 6.2 µM. For the same compound, the IC50 in [6] (Human immunodeficiency virus 1) came out at 3.6 µM; in assay [7] it was 3 µM.
As for `Cc1ccc2ccc(C(=O)O)c(O)c2n1`, the 25% effect concentration (IC25) in the assay with CCRF-CEM [8] was above 100 µM. Further, the concentration for half-maximal inhibition (IC50) with CCRF-CEM [9] was above 100 µM; in [7], above 100 µM; in [11], 114 µM. In the assay with CCRF-CEM [2], this compound showed a TC90 above 100 µM. The Toxicity in the assay on CCRF-CEM [3] was determined as 0%. In addition, the CC50 in the assay on CCRF-CEM [4] was above 100 µM. Besides, the IC90 with CCRF-CEM [10] is above 100 µM.
For `O=C(O)c1ccc2ccc(/C=C/c3ccc(O)cc3O)nc2c1O`, the IC25 in the assay with CCRF-CEM [8] was 26.3 µM. The IC50 is 79.8 µM in the assay with CCRF-CEM [9], 2.5 µM in assay [6] (Human immunodeficiency virus 1), 3.7 µM in assay [7] and 2.8 µM in assay [11]. For the same compound, in the assay on CCRF-CEM [2], the TC90 was above 100 µM. Moreover, the Toxicity in the assay with CCRF-CEM [12] is given as below 10%; in the assay on CCRF-CEM [3] it was 0%. Further, in the assay with CCRF-CEM [4], the CC50 was above 100 µM. Moreover, the IC90 in the assay with CCRF-CEM [10] is above 100 µM.
Consider `O=[N+]([O-])c1cccc2ccc(/C=C/c3ccc(O)c(O)c3)nc12`, for which the IC50 in assay [7] and in assay [11] was above 100 µM each time.
Take `Nc1cccc2ccc(/C=C/c3ccc(O)c(O)c3)nc12`: the IC50 in assay [7] and in assay [11] was above 100 µM each time.
`COc1ccc(/C=C/C(=O)Oc2cccc3ccc(C)nc23)cc1OC`: the IC50 in [7] and in assay [11] was above 100 µM in each case.
Consider `Oc1ccc(/C=C/c2ccc3cccc(O)c3n2)cc1O`, for which the IC25 in the assay on CCRF-CEM [8] is 1.2 µM. In addition, the half-inhibitory concentration (IC50) in the assay on CCRF-CEM [9] is 3.6 µM; in assay [6] (Human immunodeficiency virus 1), 2.5 µM; in assay [7], 7.4 µM; in assay [11], 2.4 µM. Besides, the TC90 with CCRF-CEM [2] was found to be 71 µM. In the assay with CCRF-CEM [3], this compound yielded a Toxicity of 99%. For the same compound, the CC50 in the assay with CCRF-CEM [4] turned out to be 8.1 µM.
Consider `Oc1cccc2ccc(/C=C/c3ccccc3)nc12`, for which the CC50 in the assay with CCRF-CEM [4] turned out to be 50.1 µM. This compound displayed a TC90 in the assay with CCRF-CEM [13] above 100 µM. Also, the concentration for half-maximal inhibition (IC50) in [7] and in assay [11] was above 100 µM in each case.
On to `O=C(O)c1ccc2ccc(/C=C/c3ccc(O)c(O)c3)nc2c1O`, for which, in the assay with CCRF-CEM [8], the IC25 is 0.46 µM. Further, the IC50 with CCRF-CEM [14] was 1.3 µM; in assay [6], 0.9 µM; in assay [7], 2.4 µM; in assay [11], 1 µM. Besides, in the assay with CCRF-CEM [2], the TC90 is above 100 µM. Besides, the values for the Toxicity with CCRF-CEM [12] and in the assay with CCRF-CEM [3] were below 10% and 0%, respectively. Moreover, the IC90 in the assay with CCRF-CEM [15] was 12.3 µM.
For the compound `Cc1ccc2cccc(OC(=O)/C=C/c3ccc(O)c(O)c3)c2n1`, the IC50 in assay [7] and in assay [11] was above 100 µM each time.
As for `O=C(O)c1ccc2ccc(/C=C/c3cc(O)c(O)c(O)c3)nc2c1O` [listing 1 of 2 here], the IC25 in the assay with CCRF-CEM [8] was 0.4 µM. Moreover, the IC50 in the assay with CCRF-CEM [9] is 1.2 µM; in assay [6] (Human immunodeficiency virus 1) it was 0.24 µM; in [7], 0.3 µM; in assay [11], 0.4 µM. The compound further returned a TC90 with CCRF-CEM [2] of 93.3 µM. This compound also yielded a Toxicity with CCRF-CEM [3] of 100%. In the assay with CCRF-CEM [4], the CC50 worked out at 10.7 µM. The concentration for an effect of 90% (IC90) in the assay on CCRF-CEM [10] is 10.7 µM.
The compound `Oc1cccc2ccc(/C=C/c3ccc4cccc(O)c4n3)nc12` registered a half-maximal inhibitory concentration (IC50) in assay [7] above 100 µM.
For the compound `Oc1ccc(/C=C/c2ccc3ccc(/C=C/c4ccc(O)c(O)c4)c(O)c3n2)cc1O`, the IC50 in assay [7] stood at 2.2 µM; in assay [11], 3.4 µM.
`O=C(O)c1cc(/C=C/c2ccc3ccc(C(=O)O)c(O)c3n2)ccc1O`: the IC25 with CCRF-CEM [8] was 20.9 µM. Further, the IC50 with CCRF-CEM [9] was 62 µM; in assay [6] (Human immunodeficiency virus 1), 0.6 µM; in assay [7] it was 2.7 µM; in assay [11], 0.6 µM. In the assay with CCRF-CEM [2], the TC90 is above 100 µM. Further, the Toxicity in the assay on CCRF-CEM [12] and with CCRF-CEM [3] was 0% throughout. Further, the CC50 in the assay with CCRF-CEM [4] is above 100 µM. Also, the IC90 in the assay with CCRF-CEM [10] was above 100 µM.
`O=C(O)c1ccc2ccc(/C=C/c3cc(O)c(O)c(O)c3)nc2c1O` [listing 2 of 2 here] returned an IC50 in assay [7] of 0.26 µM.
On to `Oc1ccc(/C=C/c2ccc3ccccc3n2)cc1O`, for which the CC50 with CCRF-CEM [4] was determined as 12.3 µM. For the same compound, the TC90 in the assay on CCRF-CEM [13] amounted to 100 µM. The IC50 in [7] is above 100 µM.
Take `CC(=O)Oc1ccc(/C=C/c2ccc3cccc(OC(C)=O)c3n2)cc1OC(C)=O`: the IC50 in [7] and in assay [11] was above 100 µM each time.
For `CC(=O)Oc1cccc2ccc(/C=C/c3ccccc3)nc12`, the IC50 in [7] and in assay [11] was above 100 µM each time.
For `Cc1ccc2cccc(O)c2n1` [8-HYDROXY QUINALDINE], the IC50 in assay [16] and in assay [11] was above 100 µM throughout.

The record behind these values is ChEMBL document CHEMBL1131039, “Styrylquinoline derivatives: a new class of potent HIV-1 integrase inhibitors that block HIV-1 replication in CEM cells” (J Med Chem, 1998).
